From ChEMBL document CHEMBL1143659, “Discovery of a rhodanine class of compounds as inhibitors of Plasmodium falciparum enoyl-acyl carrier protein reductase” (J Med Chem, 2007) come the findings set out here.

As a reminder, the IC50 is the concentration that gives 50% inhibition. What is called Ki is the dissociation constant of the complex between target and ligand, obtained from inhibition or displacement. In general, MIC refers to the smallest concentration in the dilution series that meets the test's criterion for growth inhibition. Lower therefore signals a more susceptible organism.

Experiment [1] deals with T1, Enoyl-acyl-carrier protein reductase (Plasmodium falciparum, UniProt Q965D5).
T1 sequence (Q965D5 whole entry): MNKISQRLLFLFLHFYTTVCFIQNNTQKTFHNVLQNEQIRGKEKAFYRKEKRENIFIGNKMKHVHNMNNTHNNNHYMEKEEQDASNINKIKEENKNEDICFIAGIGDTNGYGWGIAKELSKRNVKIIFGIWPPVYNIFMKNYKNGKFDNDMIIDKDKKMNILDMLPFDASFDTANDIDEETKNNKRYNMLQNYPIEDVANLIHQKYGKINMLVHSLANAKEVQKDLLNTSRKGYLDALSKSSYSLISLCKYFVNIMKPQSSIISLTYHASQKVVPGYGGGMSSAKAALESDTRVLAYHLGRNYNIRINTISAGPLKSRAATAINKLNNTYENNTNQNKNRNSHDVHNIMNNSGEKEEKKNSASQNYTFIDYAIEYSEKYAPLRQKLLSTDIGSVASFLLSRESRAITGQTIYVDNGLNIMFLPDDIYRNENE
Put plainly: (§1) Inhibition of Plasmodium falciparum recombinant enoyl ACP reductase expressed in BL21 (DE3) cells. Type of experiment: biochemical. An outline of the steps:
(§2)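 His-tagged enzyme from E. coli, Ni-NTA purified. Assay at 25 °C in 150 mM Tris-NaCl pH 7.5, 200 µM crotonoyl-CoA, 100 µM NADH, 200 nM enzyme, 1% DMSO; NADH oxidation followed as A340 decrease. Percent inhibition from residual activity across serial inhibitor dilutions; IC50 by nonlinear regression vs log concentration; mean of three sets.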

Experiment [2] deals with T1, Enoyl-acyl-carrier protein reductase. In words: Inhibition of Plasmodium falciparum recombinant enoyl ACP reductase expressed in BL21 (DE3) cells with respect to crotonyl CoA. It is filed as cell-based. An outline of the steps: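 Ki via Dixon plot (x-intercept). Crotonoyl-CoA fixed at 100 and 200 µM, NADH 100 µM; inhibitor varied from 1 nM up to its IC50. Spectrophotometric NADH oxidation at 340 nm, 25 °C, Tris-NaCl pH 7.5; mean of three sets.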

The test system of a further experiment is Plasmodium falciparum. Put plainly: Growth inhibition of chloroquine-sensitive Plasmodium falciparum FCK2 in human erythrocytes after 96 hrs. As to conditions: FCK2, 96 h. Type of experiment: functional, organism-based. An outline of the steps: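 Synchronized early-trophozoite cultures (1-2% parasitemia, 2% hematocrit) in RPMI 1640 with 10% human serum, 0.225% bicarbonate, gentamycin; inhibitor in Me2SO (final ≤0.05%), added up to fourth day. Parasitemia scored by Giemsa-stained microscopy at 48 and 96 h against solvent control. IC50 by nonlinear regression of relative percent parasitemia vs log concentration; three independent experiments.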

Experiment [3] addresses T1, Enoyl-acyl-carrier protein reductase. In words: Inhibition of Plasmodium falciparum recombinant enoyl ACP reductase expressed in BL21 (DE3) cells with respect to NADH. It is filed as cell-based. Summed up: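 Ki via Dixon plot (x-intercept). NADH fixed at 50 and 100 µM, crotonoyl-CoA 200 µM, 200 nM enzyme; inhibitor varied from 1 nM up to its IC50. A340 NADH-consumption assay at 25 °C, pH 7.5; mean of three sets.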

The target of experiment [4] is T2, Enoyl-acyl-carrier protein reductase (Plasmodium falciparum) (UniProt Q965D5).
T2 sequence (whole entry): T1 sequence (Q965D5 whole entry)
The description is as §1. It is filed as biochemical. An outline of the steps: as §2

Converted amounts (≈) assume the structure as drawn. The source made the active and inactive calls. A value given as a limit tells only on which side of the number the result lay.

Turning to `CN(C)CCOC(=O)CCN1C(=O)/C(=C/c2ccc(Cl)cc2Cl)SC1=S`, the IC50 in experiment [1] is over 100 µM.

Regarding `O=C1/C(=C/c2ccc(O)c(O)c2)SC(=S)N1c1ccccc1`, the Ki in experiment [2] came to 0.0042 µM; in experiment [3], 0.032 µM. Also, the 50% inhibitory concentration (IC50) in experiment [1] turned out to be 0.035 µM; in the experiment on Plasmodium falciparum, 0.75 µM. The MIC in the experiment on Plasmodium falciparum stood at 2.5 µM (≈ 0.824 µg/mL).

Take `CCN1C(=O)/C(=C/c2cc(Cl)c(O)c(Cl)c2)SC1=S`: in experiment [1], the IC50 was over 100 µM.

As to `O=C1/C(=C/c2ccco2)SC(=S)N1c1cccc(F)c1`, the IC50 in experiment [1] was over 100 µM.

Regarding `O=C(Nc1cc(Cl)ccc1O)c1cc(-c2ccc(Cl)cc2)on1`, the IC50 in experiment [1] turned out to be 75 µM.

Turning to `O=C1NC(=S)S/C1=C\c1ccc(-c2ccccc2Cl)o1`, the IC50 in experiment [1] worked out at 35 µM.

`O=C1/C(=C/c2cccc(O)c2)SC(=S)N1c1ccc(F)cc1`: in experiment [1], the IC50 is over 100 µM.

For `CCOc1ccc(N2C(=O)/C(=C/c3cccc4ccccc34)SC2=S)cc1`, in experiment [4], the outcome was inactive.

Turning to `COc1ccc(N2C(=O)/C(=C/c3ccccc3)SC2=S)cc1`, the IC50 in experiment [1] was over 100 µM.

For `O=C1NC(=S)S/C1=C\c1ccc(-c2cccc(Cl)c2)o1`, the Ki is 0.88 µM in experiment [2] and 1.05 µM in experiment [3]. In addition, in experiment [1], the IC50 was found to be 1.7 µM.

As for `COc1ccc(N2C(=O)/C(=C/c3c4ccccc4cc4ccccc34)SC2=S)cc1`, in experiment [1], the IC50 was over 50 µM.

In the case of `COc1ccc(Cl)cc1NC(=O)c1cc(-c2ccc(Cl)s2)nc2ccccc12`, the half-maximal inhibitory concentration (IC50) in experiment [1] was 60 µM.

With `O=C1/C(=C/c2ccc(-c3cccc(Cl)c3)o2)SC(=S)N1c1cccc(Cl)c1`, the IC50 in experiment [1] is over 100 µM.

Regarding `COc1ccc(N2C(=O)/C(=C/c3ccc(OC)c4ccccc34)SC2=S)cc1`, the IC50 in experiment [1] was found to be 0.87 µM.

On to `COC(=O)CCCCCN1C(=O)/C(=C/c2cc(OC)c(OC)c(OC)c2)SC1=S`, for which the outcome in experiment [4] was inactive.

In the case of `O=C1NC(=S)S/C1=C\c1ccc(-c2cccc(Cl)c2Cl)o1`, the values for the Ki in experiment [2] and in experiment [3] were 0.48 µM and 0.56 µM, respectively. For the same molecule, in experiment [1], the IC50 was determined as 0.87 µM.

`O=C1NC(=S)S/C1=C\c1ccc(-c2ccc(Cl)c(Cl)c2)o1`: the Ki was found to be 0.51 µM in experiment [2] and 0.63 µM in experiment [3]. For the same molecule, the IC50 in experiment [1] amounted to 0.98 µM.

As for `COc1ccc(-c2cc(C(=O)Nc3cc(Cl)ccc3O)no2)cc1`, the IC50 in experiment [1] was 55 µM.

Consider `CCCCOc1ccc(/C=C2\SC(=S)N(CCCCCC(=O)OC)C2=O)cc1`, for which the result in experiment [4] was inactive.

With `COc1cc(/C=C2\SC(=S)N(CCCCCC(=O)O)C2=O)ccc1OCc1ccc(Cl)cc1`, the Ki amounted to 5.1 µM in experiment [2] and 5.4 µM in experiment [3]. In addition, the IC50 in experiment [1] worked out at 6.5 µM.

For `O=C(O)CCCN1C(=O)/C(=C/c2cn(-c3ccccc3)nc2-c2ccc(Cl)cc2)SC1=S`, the IC50 in experiment [1] came out at 50 µM.

`COc1ccc(N2C(=O)/C(=C/c3ccc(N(C)C)cc3)SC2=S)cc1`: the IC50 in experiment [1] was over 100 µM.

For the molecule `COc1cc(/C=C2\SC(=S)N(c3ccc(O)cc3)C2=O)ccc1O`, the 50% inhibitory concentration (IC50) in experiment [1] turned out to be 0.87 µM.

As to `O=C1NC(=S)S/C1=C\c1ccc(-c2cc(Cl)cc(Cl)c2)o1`, the Ki in experiment [2] stood at 4.1 µM; in experiment [3], 5.5 µM. Besides, in experiment [1], the IC50 stood at 6.1 µM.

As to `CCCCCCOc1ccc(/C=C2\SC(=S)N(CCCCCC(=O)O)C2=O)cc1OC`, the Ki was determined as 6.6 µM in experiment [2] and 7.3 µM in experiment [3]. Further, the IC50 in experiment [1] turned out to be 7 µM.

In the case of `O=C1/C(=C/c2cccc(O)c2)SC(=S)N1c1ccccc1`, the IC50 in experiment [1] was over 100 µM.

In the case of `Cc1ccc(-c2ccc(/C=C3\SC(=S)NC3=O)o2)cc1Cl`, the IC50 in experiment [1] was 28.5 µM.

Turning to `CCCOc1ccc(/C=C2\SC(=S)N(CCCCCC(=O)O)C2=O)cc1OC`, the IC50 in experiment [1] was determined as 45 µM.

`COc1ccc(N2C(=O)/C(=C/c3ccc(C(C)C)cc3)SC2=S)cc1`: in experiment [1], the IC50 is over 100 µM.

For `CN1C(=O)/C(=C/c2ccc(-c3ccc(Cl)cc3Cl)o2)SC1=S`, the result in experiment [4] was inactive. In addition, the IC50 in experiment [1] was determined as 0.87 µM.

In the case of `COc1ccc(N2C(=O)/C(=C/c3ccc(C=O)cc3)SC2=S)cc1`, the inhibitory constant (Ki) in experiment [2] came out at 13.2 µM; in experiment [3], 14.4 µM. In addition, the IC50 in experiment [1] amounted to 1.5 µM.

Take `COc1ccc(/C=C2\SC(=S)N(c3ccc(O)cc3)C2=O)cc1`: the Ki in experiment [2] is 8.7 µM; in experiment [3], 9.1 µM. Moreover, in experiment [1], the IC50 turned out to be 10 µM.

Consider `CC(C)(C)c1ccc(CS[n+]2cc3ccccc3c(=O)n2Nc2ccc(Cl)nn2)cc1`, for which the IC50 in experiment [1] came to 50 µM.

For the molecule `O=C1/C(=C/c2ccc(-c3ccc(Cl)cc3)o2)SC(=S)N1c1cccc(Cl)c1`, the IC50 in experiment [1] was over 100 µM.

As for `O=C1c2c(Cl)c(Cl)c(Cl)c(Cl)c2C(=O)N1c1ccc2[nH]c(/C=C/c3ccc(Cl)cc3)nc2c1`, in experiment [1], the IC50 came out at 70 µM.

Take `CCCCCOc1ccc(/C=C2\SC(=S)N(CCCCCC(=O)O)C2=O)cc1OC`: the IC50 in experiment [1] was over 100 µM.

For the molecule `CN1C(=O)/C(=C/c2ccc(-c3cc(Cl)cc(Cl)c3)o2)SC1=S`, the IC50 in experiment [1] was 0.87 µM.

For `CN(C)c1ccc(/C=C2\SC(=S)N(c3ccc(O)cc3)C2=O)cc1`, the IC50 in experiment [1] amounted to 0.87 µM.

Regarding `Oc1cc(Cl)ccc1Oc1ccc(Cl)cc1Cl` [TRICLOSAN], the Ki in experiment [2] came to 0.66 µM. Moreover, the IC50 in experiment [1] is 0.066 µM.

For the molecule `CN1C(=O)/C(=C/c2ccc(-c3ccc(Cl)c(Cl)c3)o2)SC1=S`, the IC50 in experiment [1] is over 100 µM.

Turning to `COC(=O)CCCCCN1C(=O)/C(=C/c2cccc(O)c2)SC1=S`, the IC50 in experiment [1] was over 100 µM.

Consider `O=C(NC1CCCc2ccccc21)c1cc(Sc2cccc(Cl)c2)nc2ccccc12` (stereo not drawn), for which the IC50 in experiment [1] turned out to be 50 µM.

As for `CCN(CC)c1ccc(N2C(=O)/C(=C/c3ccc(OC)cc3)SC2=S)cc1`, the IC50 in experiment [1] was over 100 µM.

For `CCc1ccc(/C=C2\SC(=S)N(CCCCCC(=O)OC)C2=O)cc1`, the IC50 in experiment [1] was over 100 µM.

Regarding `O=C(NCCN1CCCc2ccccc21)c1cc(-c2ccc(Cl)s2)nc2ccccc12`, the IC50 in experiment [1] was 60 µM.

As for `Cc1cc(/C=C2\SC(=S)N(CCCCCC(=O)O)C2=O)ccc1OCc1ccccc1`, the IC50 in experiment [1] is over 100 µM.

Regarding `Clc1ccc(CNc2nc(SCc3ccc(Cl)cc3)nc3ccccc23)cc1`, in experiment [1], the IC50 was 52 µM.

On to `CN(C)CCOC(=O)CCCCCN1C(=O)/C(=C/c2ccccc2)SC1=S`, for which the IC50 in experiment [1] is over 100 µM.

As to `CN1C(=O)/C(=C/c2ccc(-c3cccc(Cl)c3)o2)SC1=S`, the IC50 in experiment [1] worked out at 30.2 µM.

On to `CCc1nnc(NS(=O)(=O)c2ccc(N3C(=O)c4c(Cl)c(Cl)c(Cl)c(Cl)c4C3=O)cc2)s1`, for which the IC50 in experiment [1] was 90 µM.

In the case of `CCN1C(=O)/C(=C/c2ccc(N(CC)CC)cc2O)SC1=S`, in experiment [1], the IC50 was over 100 µM.

Regarding `COC(=O)CCCCCN1C(=O)/C(=C/c2ccc(Cl)cc2)SC1=S`, in experiment [1], the IC50 is over 100 µM.

As to `O=C1/C(=C/c2ccc(Cl)cc2Cl)SC(=S)N1c1ccc(O)cc1`, the IC50 in experiment [1] is 25 µM.

As to `COc1ccc(/C=C2\SC(=S)N(c3ccc(OC)cc3)C2=O)cc1`, the IC50 in experiment [1] was over 100 µM.

In the case of `O=C1NC(=S)S/C1=C\c1ccc(-c2cc(Cl)ccc2Cl)o1`, the Ki turned out to be 2 µM in experiment [2] and 2.5 µM in experiment [3]. In experiment [1], the IC50 stood at 6 µM.

As for `O=C(O)CCCCCN1C(=O)/C(=C/c2c[nH]c3ccccc23)SC1=S`, the IC50 in experiment [1] was 100 µM.

For `Cc1ccc(-c2ccc(/C=C3\SC(=S)N(C)C3=O)o2)cc1Cl`, in experiment [1], the IC50 is 0.87 µM.

For the molecule `O=C(O)c1cccc(-c2ccc(/C=C3\SC(=S)N(c4cccc(C(F)(F)F)c4)C3=O)o2)c1`, the IC50 in experiment [1] came to 20 µM.

Consider `CC(C)c1ccc(/C=C2\SC(=S)N(CCCCCC(=O)O)C2=O)cc1`, for which the IC50 in experiment [1] was over 100 µM.
